The values that follow come from publication PMC11437091 (Scientific Reports, 2024).

For assay [1], the system named is EDB-FN in MDA-MB-231 cells. Kind of assay: confocal immunofluorescence colocalization with EDB-FN. Type of assay: cell-based. The note with it: confocal microscopy, 1 µM, 37 °C, 2 h. The essentials:
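MDA-MB-231 cells were seeded at 1 × 10^5 cells/ml in confocal dishes. They were incubated with 1 µM Cy5-labelled test compound for 2 h at 37 °C, washed six times with PBST, and fixed in 4% paraformaldehyde. Permeabilization used 0.25% Triton X-100 and blocking used 5% BSA for 30 min. Anti-EDB-FN mAb (1:1000) was applied overnight at 4 °C. Alexa Fluor 488 anti-rabbit (4 µg/mL) was applied 1 h at RT. Nuclei were stained with DAPI and imaged by confocal microscopy.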

Assay [2] has as its system subcutaneous MDA-MB-231-luc tumor. The assay is described as follows: NIRF imaging, subcutaneous tumor model mice. The assay is classed as in vivo. The essentials: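 Female BALB/c-nude mice, 6 weeks old, received 1 × 10^6 MDA-MB-231-luc cells s.c. in PBS with 30% matrigel. The Cy5-labelled test compound (1 µmol) was injected i.v. via tail vein. IVIS whole-body imaging at 48 h used excitation 640 nm and emission 680 nm. Luminescence was read from 10 min after i.p. luciferin 150 mg/kg. Organs and tumour were imaged ex vivo after euthanasia, with semiquantitative fluorescence intensity, n = 3.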

A further assay deals with MDA-MB-231 cells. The assay is described as follows: flow cytometry binding of EDBp-Cy5 to cells. The note with it: 1 µM, 37 °C, 60 min. Type of assay: cell-based. The method in brief: (§1)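 Cells were grown in DMEM with 10% FBS at 37 °C and 5% CO2, then seeded at 1 × 10^6 cells/ml in 6-well plates. They were stained with 1 µM Cy5-labelled test compound, or a Cy5-labelled cyclic control peptide, for 60 min at 37 °C. Cells were washed three times with PBS and analysed by flow cytometry for Cy5 signal.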
Background: A flow cytometer gives signals particle by particle.

The test system of a further assay is EMT6 cells. The assay is described as follows: flow cytometry binding of EDBp-Cy5 to cells. The note with it: 1 µM, 37 °C, 60 min. Type of assay: cell-based. The essentials: as §1
For another assay, the system named is MCF7 cells. Kind of assay: flow cytometry binding of EDBp-Cy5 to cells. Type of assay: cell-based. The note with it: 1 µM, 37 °C, 60 min. The essentials:
as §1

As for AVRTSAD-PEG4-K-Cy5 [EDBp-Cy5], the “colocalization with EDB-FN” value in assay [1] is “colocalized with EDB-FN”. Further, the “enrichment in subcutaneous tumor (NIRF imaging)” value in assay [2] (48 h after i.v. injection of 1 µmol, whole-body imaging) is on record as “significantly enriched”. The “ex vivo distribution in main organs and tumor (NIRF)” value in assay [2] (48 h after injection, organs collected, n = 3) is “observed mainly in the kidney and subcutaneous tumor”. Further, the cell binding ability result was “high” with MDA-MB-231 cells, “moderate” in the assay on EMT6 cells and “moderate” in the assay on MCF7 cells.
